Assays:
Plasma [1] = experiment: Antioxidant activity in New Zealand White rabbit plasma assessed as increase in conjugated diene formation at 568 uM by thiobarbituric acid method; format: functional, Oryctolagus cuniculus
Outline: (§1)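 LDL was isolated from New Zealand White rabbit plasma, and its susceptibility to oxidation was measured by a previously published method. Each compound was tested at three final concentrations. Freshly prepared vitamin C served as the positive control.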

Brain [2] = experiment: Antioxidant activity in rat brain assessed as malondialdehyde level at 568 uM by thiobarbituric acid method; format: functional
Outline: (§2)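 Rat brain MDA was measured by the thiobarbituric acid method, following a previously published protocol. Each compound was tested at three final concentrations. Freshly prepared vitamin C served as the positive control.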

[3] = Neuroprotective activity in Swiss-Webster mouse neocortical cells with oxygen and glucose deprivation assessed as decrease in lactic dehydrogenase leakage at 3.70 uM; format: functional; set-up: scale not given: the % may be the effect or the level left
Outline: (§3)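 Cultured neocortical cells were exposed to OGD with compound at one of three final concentrations; controls received the same volume of glucose-free Earle's buffer instead. For OGD, the chamber was flushed with 95% N2/5% CO2 for 10 min, sealed, and kept at 37 °C for 25 min, followed by 30 min under normal conditions. The treatment was repeated twice, and cells were held 6 h at 37 °C after the last one. LDH was measured in medium and in freeze-thaw lysate. Leakage = extracellular/(extracellular+intracellular) ×100%.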

[4] = Neuroprotective activity in Swiss-Webster mouse neocortical cells with oxygen and glucose deprivation assessed as decrease in lactic dehydrogenase leakage at 370 uM; format: functional; set-up: scale not given: the % may be the effect or the level left; outline: as §3
Plasma [5] = experiment: Antioxidant activity in New Zealand White rabbit plasma assessed as increase in conjugated diene formation at 37 uM by thiobarbituric acid method; format: functional, Oryctolagus cuniculus; outline: as §1
[6] = Neuroprotective activity in Swiss-Webster mouse neocortical cells with oxygen and glucose deprivation assessed as decrease in lactic dehydrogenase leakage at 37 uM; format: functional; set-up: scale not given: the % may be the effect or the level left; outline: as §3
Plasma [7] = experiment: Antioxidant activity in New Zealand White rabbit plasma assessed as increase in conjugated diene formation at 3.70 uM by thiobarbituric acid method; format: functional, Oryctolagus cuniculus; outline: as §1
Brain [8] = experiment: Antioxidant activity in rat brain assessed as malondialdehyde level at 37 uM by thiobarbituric acid method; format: functional; outline: as §2
Brain [9] = experiment: Antioxidant activity in rat brain assessed as malondialdehyde level at 3.70 uM by thiobarbituric acid method; format: functional; outline: as §2
Plasma [10] = experiment: Antioxidant activity in New Zealand White rabbit plasma assessed as increase in conjugated diene formation at 370 uM by thiobarbituric acid method; format: functional, Oryctolagus cuniculus; outline: as §1
Brain [11] = experiment: Antioxidant activity in rat brain assessed as malondialdehyde level at 370 uM by thiobarbituric acid method; format: functional; outline: as §2
Brain [12] = experiment: Antioxidant activity in rat brain assessed as malondialdehyde level at 21.7 uM by thiobarbituric acid method; format: functional; outline: as §2
[13] = Neuroprotective activity in Swiss-Webster mouse neocortical cells with oxygen and glucose deprivation assessed as decrease in lactic dehydrogenase leakage at 2.17 uM; format: functional; set-up: scale not given: the % may be the effect or the level left; outline: as §3
Brain [14] = experiment: Antioxidant activity in rat brain assessed as malondialdehyde level at 217 uM by thiobarbituric acid method; format: functional; outline: as §2
Plasma [15] = experiment: Antioxidant activity in New Zealand White rabbit plasma assessed as increase in conjugated diene formation at 2.17 uM by thiobarbituric acid method; format: functional, Oryctolagus cuniculus; outline: as §1
[16] = Neuroprotective activity in Swiss-Webster mouse neocortical cells with oxygen and glucose deprivation assessed as decrease in lactic dehydrogenase leakage at 21.7 uM; format: functional; set-up: scale not given: the % may be the effect or the level left; outline: as §3
Plasma [17] = experiment: Antioxidant activity in New Zealand White rabbit plasma assessed as increase in conjugated diene formation at 217 uM by thiobarbituric acid method; format: functional, Oryctolagus cuniculus; outline: as §1
[18] = Neuroprotective activity in Swiss-Webster mouse neocortical cells with oxygen and glucose deprivation assessed as decrease in lactic dehydrogenase leakage at 217 uM; format: functional; set-up: scale not given: the % may be the effect or the level left; outline: as §3
Plasma [19] = experiment: Antioxidant activity in New Zealand White rabbit plasma assessed as increase in conjugated diene formation at 21.7 uM by thiobarbituric acid method; format: functional, Oryctolagus cuniculus; outline: as §1
Brain [20] = experiment: Antioxidant activity in rat brain assessed as malondialdehyde level at 2.17 uM by thiobarbituric acid method; format: functional; outline: as §2

`O=C1O[C@H]([C@@H](O)CO)C(O)=C1O` [ASCORBIC ACID] gave an Activity (Plasma [1]) of 0.17% and an Activity (Brain [2]) of 1.35 nmol/mg.
Work on `COC1=CC(=O)c2c(ccc3cc(O)c(O)cc23)C1=O` yielded an Activity [3] of 38.3%, an Activity [4] of 36.58% and an Activity (Plasma [5]) of 112.97%. For the same molecule, the Activity [6] was 41.09%, the Activity (Plasma [7]) was 67.46% and the Activity (Brain [8]) was 1.43 nmol/mg protein. The Activity (Brain [9]) was 1.52 nmol/mg protein, the Activity (Plasma [10]) was 95.09% and the Activity (Brain [11]) was 1.23 nmol/mg protein.
`COc1cc(-c2cc(=O)c3c(O)cc(O)cc3o2)ccc1O[C@@H]1O[C@H](CO)[C@@H](O)[C@H](O)[C@H]1O` gave an Activity (Brain [12]) of 1.43 nmol/mg protein, an Activity [13] of 25.52% and an Activity (Brain [14]) of 1.16 nmol/mg protein. For the same molecule, the Activity (Plasma [15]) was 51.62%, the Activity [16] was 22.74% and the Activity (Plasma [17]) was 0.32%. It also gave an Activity [18] of 21.14%, an Activity (Plasma [19]) of 30.16% and an Activity (Brain [20]) of 1.46 nmol/mg protein.
Work on `COc1cc(-c2cc(=O)c3c(O)cc(O[C@@H]4O[C@H](CO)[C@@H](O)[C@H](O)[C@H]4O)cc3o2)ccc1O` yielded an Activity (Brain [12]) of 1.19 nmol/mg protein, an Activity [13] of 27.35% and an Activity (Brain [14]) of 0.95 nmol/mg protein. It also gave an Activity (Plasma [15]) of 62.24%, an Activity [16] of 22.51% and an Activity (Plasma [17]) of 11.52%. It also gave an Activity [18] of 21.99%, an Activity (Plasma [19]) of 66.21% and an Activity (Brain [20]) of 1.37 nmol/mg protein.
